# MLL AF4-AF9 inh: MLL-AF4/AF9 protein interaction inhibition. AlphaScreen, biotin-AF4 peptide binding to FLAG-AF9. 350,000 tested, 0.47% active. P42568. AID 651704. inhibition, % at 10 µM;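 active = every replicate reaching a set inhibition limit, whatever the replicate mean, cut at about 25% in these data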;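 note: 0% = plate neutral control median and 100% = total signal loss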
# FGF22 binding: binders of recombinant human FGF22 by thermal shift; Q9HCT0; SYPRO orange fluorescence; percent of sucrose octasulfate shift, DMSO zero; activity (Tm shift, normalised), % at 9.99 µM; 340,000 tested, 1.5% active; AID 651658;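 active = mean Tm shift, scaled 0 neutral to 100 positive control, at about 1.3% or above, every replicate too, limit read from the data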
# Target sequence (Q9HCT0 whole entry, looked up): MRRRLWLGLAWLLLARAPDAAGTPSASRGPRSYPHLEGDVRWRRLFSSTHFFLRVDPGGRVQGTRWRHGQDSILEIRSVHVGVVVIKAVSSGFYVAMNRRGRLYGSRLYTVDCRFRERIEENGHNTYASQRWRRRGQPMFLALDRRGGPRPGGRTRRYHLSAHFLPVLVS
# FN deposit inh: fibronectin deposition inhibition; AH1F fibroblasts, Alexa488-fibronectin deposition fluorescence, overnight; inhibition, % at 12.6 µM; 350,000 tested, 0.086% active;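 active = mean inhibition across replicates of 30% or more, regardless of how many single replicates reach that level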;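 note: positive control wells lacked labelled fibronectin entirely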
#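 Measured by – fluorescence 485/525 nm · System – AH1F fibroblast monolayer, labelled fibronectin deposition · Amount – 10000 cells per well · Buffer or medium – serum-reduced DMEM (2% serum) · Doses – single dose, pinned · Also added – fluorescent fibronectin at 24 nM final · Schedule – 1 h cell attachment, overnight exposure to compound and label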
# ERp5 block: blocks human ERp5 reductase activity on insulin; ERp5 insulin aggregation, absorbance 650 nm, 90 min; 350,000 tested, 0.05% active; Q15084; inhibition, % at 9.99 µM; AID 651711;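 active = mean replicate inhibition above about 25%, with every replicate also reaching it, limit read from the data, passing the limit was not always enough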
# ARNT TACC3 PPI: disruptors of human ARNT/TACC3 interaction. inhibition, % at 9.99 µM. AlphaScreen His-ARNT PAS-B/GST-TACC3 binding, luminescence; TACC3 fragment carries E629A point mutation. AID 623870. 390,000 tested, 0.66% active. Q9Y6A5;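 active = mean inhibition of replicates at least 50% and at least half of replicates each reaching 50%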;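 note: 0% = complete ARNT plus TACC3 wells and 100% = ARNT alone without TACC3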
# PDI inh: blocks human protein disulfide isomerase activity | P07237 | PDI insulin aggregation turbidity, A650, 90 min | inhibition, % at 10 µM | 350,000 tested, 0.052% active | AID 588391;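 active = mean inhibition across replicates of 30% or more, whatever share of single replicates reach that level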
# Target sequence (P07237 whole entry, looked up): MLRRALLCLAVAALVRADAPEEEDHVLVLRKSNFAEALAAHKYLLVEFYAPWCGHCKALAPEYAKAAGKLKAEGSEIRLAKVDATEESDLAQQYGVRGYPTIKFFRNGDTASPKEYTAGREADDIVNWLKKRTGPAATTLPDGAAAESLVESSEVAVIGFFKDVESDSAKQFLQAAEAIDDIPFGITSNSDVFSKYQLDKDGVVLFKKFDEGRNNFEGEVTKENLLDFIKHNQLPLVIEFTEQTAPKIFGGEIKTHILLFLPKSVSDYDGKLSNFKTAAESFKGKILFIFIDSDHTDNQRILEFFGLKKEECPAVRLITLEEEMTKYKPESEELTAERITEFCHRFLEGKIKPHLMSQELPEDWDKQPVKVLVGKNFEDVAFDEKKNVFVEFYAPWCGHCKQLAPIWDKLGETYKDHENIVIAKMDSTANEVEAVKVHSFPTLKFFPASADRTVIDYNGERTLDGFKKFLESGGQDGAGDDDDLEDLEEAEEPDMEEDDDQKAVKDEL
# The depositor's hits bear a star; u = inconclusive; x = no result shown. Shown are actives, neighbours in structure and some others; about 2.1% of the full set was active somewhere.
SMILES,MLL AF4-AF9 inh,FGF22 binding,FN deposit inh,ERp5 block,ARNT TACC3 PPI,PDI inh
CCCC#Cc1cnc2c(c1)C(=O)N([C@@H](C)CO)C[C@H](C)[C@@H](CN(C)C(=O)Cc1ccccc1)O2,-0.7,0.0,x,0.8,-3.4,x
CCOC(=O)SC1=N/C(=C\c2ccc(N(C)C)cc2)C(=O)S1,5.0,0.2,x,2.1,3.2,-4.6
Cc1ccccc1NC(=O)c1ccc(OCC(=O)Nc2ccccc2F)cc1,-1.3,42.9*,0.9,1.2,-3.3,-4.3
CCc1ccc(NC(=O)CC2C(=O)N(c3ccc(C)cc3)C(=O)N2CCc2ccncc2)cc1 (centres undefined),2.4,x,18.5,-3.2,-0.8,1.6
N/C(=N\NS(=O)(=O)c1ccccc1C(F)(F)F)c1ccccn1,-4.1,0.1,-6.9,0.7,41.4,1.0
Cc1c(CCC(=O)N[C@@H](C)C(=O)O)c(=O)oc2cc3occ(-c4ccccc4)c3cc12,0.4,0.0,3.7,-3.1,48.9*,-1.9
C[C@@H]1CN([C@@H](C)CO)C(=O)Cc2cc(NC(=O)C3CC3)ccc2O[C@H]1CN(C)S(=O)(=O)c1cn(C)cn1,-1.9,-0.2,-15.0,5.9,21.5,x
C[C@H](CO)N1C[C@H](C)[C@@H](CN(C)Cc2ccc(Cl)c(Cl)c2)OCCCC[C@H](C)Oc2ccc(N(C)C)cc2C1=O,42.7*,-0.4,x,5.2,x,x
O=C(NNC(=O)c1ccccc1C(=O)O)c1ccc(-c2ccccc2)cc1,-1.9,43.4*,11.5,1.6,x,x
CCC1(C)Cc2ccccc2C(=O)N1 (centres undefined),-10.6,0.4,-3.7,3.9,-2.7,6.3
C[C@@H]1CN([C@H](C)CO)C(=O)c2cc(-c3cncnc3)cnc2O[C@@H]1CN(C)C(=O)Cc1ccccn1,-4.2,-0.2,-3.2,1.3,-4.3,x
COc1ccc(CN(C)C[C@@H]2OCCCC[C@H](C)Oc3ccc(NC(=O)CCC(F)(F)F)cc3C(=O)N([C@@H](C)CO)C[C@H]2C)cc1,-1.5,0.8,x,2.4,-12.6,x
O=C(COC(=O)CNC(=O)c1ccccc1F)NCCNC(=O)COC(=O)CNC(=O)c1ccccc1F,-14.9,0.0,-7.1,-4.8,-4.9,10.2
CC(=O)c1ccc2c(c1)N(CCCN1CCC(CCO)CC1)c1ccccc1S2,6.4,-0.3,13.2,-4.2,0.9,-1.4
COc1ccc(S(=O)(=O)Nc2c(C)nc3nc[nH]n3c2=O)cc1,-2.4,43.2*,-19.7,-2.3,-6.0,-2.0
COCC(=O)N(C)C[C@@H]1Oc2cc(-c3cccnc3)ccc2S(=O)(=O)N([C@H](C)CO)C[C@H]1C,1.6,-0.2,-7.8,-2.7,-7.9,x
COc1ccccc1S(=O)(=O)N[C@H]1CC[C@H](CCn2cc(C3CCCCC3)nn2)O[C@H]1CO,0.8,-0.1,-2.4,0.6,-3.0,x
COc1cccc(NC(=S)Nc2cc(C(=O)O)ccc2N2CC3CC(C2)c2cccc(=O)n2C3)c1 (centres undefined),u,3.3*,4.5,4.5,8.1,1.3
COc1ccc(CNc2ccc(Br)cc2)cc1,-0.9,0.0,1.0,-3.3,-7.7,20.6
CC(=O)NC(c1cccs1)c1cc(F)c2cccnc2c1O (centres undefined),-1.2,43.4*,-15.1,-2.0,55.8*,1.3
CC(C)c1cn(CC[C@H]2CC[C@@H](NS(=O)(=O)c3ccc(F)cc3)[C@H](CO)O2)nn1,-2.1,-0.3,0.4,-3.3,x,x
O=C(Nc1ccccc1)N1CCCCN2[C@@H](CO)[C@@H](c3ccc(C#CC4CC4)cc3)[C@@H]2C1,14.0,-0.4,x,-2.1,17.8,x
O=C(N/N=C/c1ccccc1)c1cccc2ccccc12,0.0,-0.2,-1.0,7.3,-3.2,-4.3
O=C(NCCCn1ccnc1)C(=O)NCC1OCCN1S(=O)(=O)c1ccc(Br)cc1 (centres undefined),-0.7,-0.2,x,1.5,1.5,-16.6
Nc1nnnn1CC(=O)N/N=C/c1cc([N+](=O)[O-])ccc1O,9.7,0.7,x,1.2,66.9*,1.6
SMILES,MLL AF4-AF9 inh,FGF22 binding,FN deposit inh,ERp5 block,ARNT TACC3 PPI,PDI inh
C[C@H]1CN([C@@H](C)CO)C(=O)c2ccccc2-c2ccccc2CO[C@@H]1CN(C)S(=O)(=O)c1cccc(F)c1,x,x,3.2,x,x,x
O=c1c2ccccc2c(/C=N/c2ncn[nH]2)c(O)n1Cc1ccccc1,-4.6,0.3,-2.5,2.7,12.2,3.5
CCOC(=O)c1ccc(NC(=O)Cn2ncc(Cl)c(Cl)c2=O)cc1,-0.5,-0.7,31.9*,3.3,x,-0.7
CN(C)c1ccc(N/C=C/C(=O)C(C)(C)C)cc1,x,x,x,x,26.8*,-2.6
COc1ccc(NC(=O)N(C)C[C@@H]2Oc3ccc(NC(=O)Nc4ccccc4)cc3C(=O)N([C@H](C)CO)C[C@@H]2C)cc1,0.3,-0.5,x,-1.4,-1.3,x
Cc1c(-n2cc(C(=O)c3cc(Br)ccc3O)cc(C#N)c2=O)c(=O)n(-c2ccccc2)n1C,x,x,1.8,x,1.0,35.2*
O=S(=O)(Nc1cccc(Cl)c1)c1cccc(-n2cnnn2)c1,1.8,43.8*,-2.0,-5.5,1.1,4.0
CCn1c(CNc2cccc(C(F)(F)F)c2)n[nH]c1=S,-8.4,43.4*,2.7,-12.5,-1.0,-3.9
C[C@@H]1CCCCO[C@@H](CN(C)CC2CCCCC2)[C@H](C)CN([C@@H](C)CO)C(=O)c2cc(N(C)C)ccc2O1,36.8*,-0.7,x,-1.4,6.1,x
Cc1c(C)n2c(SCC(=O)Nc3ccc4c(c3)OCCO4)nnc2[nH]c1=O,-1.7,43.6*,2.9,2.5,4.0,-4.5
Cc1ccc(S(=O)(=O)NCC[C@H]2CC[C@@H](NC(=O)c3cccc(F)c3)[C@H](CO)O2)cc1,-0.9,0.3,x,-9.5,-5.1,x
CCC/C(O)=C1\C(=O)CCCC1=NCCc1c(C)[nH]c2ccc(OC)cc12,0.4,43.0*,1.1,-5.0,-7.2,0.6

# From PubChem BioAssay
